Results gathered from unrelated publications.
Compare with care: the assays were run in different laboratories.

O=C1CC[C@H](N2Cc3cc(N4CCN(CC5CCN(c6ccc([C@@H]7c8ccc(O)cc8CC[C@@H]7c7ccccc7)cc6)CC5)CC4)ccc3C2=O)C(=O)N1 — half-life (female Sprague-Dawley rat, plasma; oral, 20 mg/kg, fasted): 5.24 h
C/C(=N\c1ccc(O)cc1)c1cc2ccccc2n1C — concentration (male Sprague-Dawley rat, plasma; intravenous, 5 mg/kg, 5 min, single dose): 173 ng/mL
CC(=Nc1ccc(N=Cc2cnccn2)cc1)N(C)C — half-life (male Sprague-Dawley rat, plasma; intravenous, 20 mg/kg): 1.53 h
COc1cc(C2NC(=O)NC(C)=C2C(=O)OC(C)C)cc(OC)c1OC (stereo not shown) — viability (MCF-10A; cell growth or viability, MTT; 50 µM, 96 h): 92%
O=C(C=Cc1ccccc1)Nc1cc(-c2ccnc(N3CCC(O)CC3)c2)ccn1 — half-life (female Sprague-Dawley rat, plasma; intravenous, 5 mg/kg): 0.47 h
O=C(c1ccc(OCCN2CCCCC2)cc1)c1c(-c2ccc(O)cc2)sc2cc(O)ccc12 — inhibition (Broad substrate specificity ATP-binding cassette transporter ABCG2 (ABCG2, Homo sapiens, UniProt Q9UNQ0); transporter uptake, inhibitor; Sf9; 10 µM, pH 7, cell membranes): ~50%
Nc1ccc(/C=C/C(=O)NCc2cc3cc(-c4ccc(C(=O)N5CCC(F)(F)CC5)cc4)cc(-c4ccc(F)cc4)c3o2)cn1 — half-life (rat, plasma; intravenous, 1 mg/kg): 5.61 h
CC1=C(C(=O)OC(C)C)C(c2cccc(O)c2)NC(=S)N1 (stereo not shown) — viability (MCF-10A; cell growth or viability, MTT; 50 µM, 96 h): 93%
N#C[C@@]12C[C@@H]1[C@@H](n1cnc3c(N[C@@H](C4CCC4)C4CC4)nc(I)nc31)[C@H](O)[C@@H]2O — half-life (male Wistar rat, plasma; oral, 1 mg/kg): 2.2 h
COc1cc(C2NC(=O)NC(C)=C2C(=O)OC(C)C)ccc1OCc1ccccc1 (stereo not shown) — viability (MCF-10A; cell growth or viability, MTT; 50 µM, 96 h): 91%
COc1cccc2c1C(=O)c1c(O)c3c(c(O)c1C2=O)C[C@@](O)(C(=O)CO)C[C@@H]3O[C@H]1C[C@H](N)[C@H](O)[C@H](C)O1 — viability (K562; cell growth or viability, MTT; 100 µg/mL): 23.9%
CC1=C(C(=O)OC(C)C)C(c2cccc(O)c2)NC(=O)N1 (stereo not shown) — viability (MCF-10A; cell growth or viability, MTT; 50 µM, 96 h): 87%
CC1(CN)CCN(c2cnc3c(Sc4ccncc4Cl)n[nH]c3n2)CC1 — half-life (male Sprague-Dawley rat, plasma; oral, 10 mg/kg): 2.47 h
